According to PubChem BioAssay:
Calls of active or inactive are those of the source.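 Rule for the calls, unless noted: active = viability loss from added drug above about 55%, and viability with drug at most 40%, in both replicates (limit read from the data, passing the limit was not always enough); inconclusive = both conditions met in only one replicate; inactive = neither replicate meets both conditions.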

Columns and labels:
[1] = Her2 expression decrease, cell viability multiplex – SKBR3 breast tumor cells, AlphaScreen, ATP viability, primary screen (AID 461;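 active = Her2 level under about 52% in both replicate screens, with viability over 70% of control, limit read from the data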;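 for Her2 level: lower value means less Her2 protein in the cells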;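 for viability: percent of carrier control wells set as 100% viability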); conditions: SKBR3 Her2 protein level, 18-24 h, measured here: SKBR3 viability, ATP luminescence, at 10 µM
[2] = biological target: Receptor tyrosine-protein kinase erbB-2 (Homo sapiens) (UniProt P04626); assay: as above; conditions: 18-24 h, at 10 µM, stronger effect = lower value
[3] = reduced viability of SK-BR-3 breast cancer cells – cell-based, 24 h, human, pilot screen (AID 572;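 active = viability at or below 10% of carrier control in both of two separate runs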;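 note: compound exposure lasted between 18 and 24 h rather than exactly 24 h; 100% = carrier-treated control wells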); conditions: SK-BR-3 viability, CellTiter-Glo luminescence, at 10 µM, stronger effect = lower value
[4] = HUVEC growth inhibition – cell-based, human, primary screen (AID 575;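 active = viability at or below 30% in both replicate assays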;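 note: 100% = median of untreated cell wells with 0.1% DMSO on each plate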); conditions: HUVEC proliferation, CellTiter-Glo luminescence, 72 h; at 10 µM; stronger effect = lower value
Method in brief: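 System – primary HUVEC, no more than 12 passages · Medium – Low-serum (2% FBS) EBM, supplemented · Times – 72 h exposure, 37 °C, 5% CO2, 30 min RT equilibration · Measured by – luminescent ATP assay · Read-out – % viability relative to median vehicle-well signal on each plate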

[5] = H69AR cell proliferation blockers – human, duplicate replicates, primary screen (AID 580;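 active = viability at or under a set limit in both replicates, limit being median viability minus 3 SD, cut at about 48% in these data, passing the limit was not always enough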;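 note: 100% = mean luminescence of untreated wells and 0% = no signal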); conditions: H69AR lung tumor cells viability, ATP luminescence, 72 h; at 10 µM; stronger effect = lower value
[6] = MRP1 drug-resistance reversers in H69AR cells – cell-based, doxorubicin co-treatment, pilot screen (AID 601); conditions: CellTiter-Glo, 72 h, at 10 µM; for differential viability (reversal): stronger effect = higher value
[7] = yeast transport mutant growth inhibition pilot in 384-well plates, post-Golgi transport modulator project (AID 636; in the data active = inhibition above about 31%); conditions: absorbance 615 nm, about 18 h, stronger effect = higher value
[8] = growth suppression of yeast trafficking mutant, preliminary HTS, modulators of trafficking downstream of Golgi apparatus project, 1536-format plate, OD 615 nm (AID 637; in the data active = inhibition above about 30%); conditions: yeast transport mutant growth, absorbance 615 nm, 18 h; stronger effect = higher value
[9] = H69AR cells + 2 uM doxorubicin, measured here: viability with 2 uM doxorubicin, stronger effect = lower value
[10] = H69AR cells, compound alone cytotoxicity

Receptor tyrosine-protein kinase erbB-2 (Homo sapiens), sequence (P04626 whole entry, looked up): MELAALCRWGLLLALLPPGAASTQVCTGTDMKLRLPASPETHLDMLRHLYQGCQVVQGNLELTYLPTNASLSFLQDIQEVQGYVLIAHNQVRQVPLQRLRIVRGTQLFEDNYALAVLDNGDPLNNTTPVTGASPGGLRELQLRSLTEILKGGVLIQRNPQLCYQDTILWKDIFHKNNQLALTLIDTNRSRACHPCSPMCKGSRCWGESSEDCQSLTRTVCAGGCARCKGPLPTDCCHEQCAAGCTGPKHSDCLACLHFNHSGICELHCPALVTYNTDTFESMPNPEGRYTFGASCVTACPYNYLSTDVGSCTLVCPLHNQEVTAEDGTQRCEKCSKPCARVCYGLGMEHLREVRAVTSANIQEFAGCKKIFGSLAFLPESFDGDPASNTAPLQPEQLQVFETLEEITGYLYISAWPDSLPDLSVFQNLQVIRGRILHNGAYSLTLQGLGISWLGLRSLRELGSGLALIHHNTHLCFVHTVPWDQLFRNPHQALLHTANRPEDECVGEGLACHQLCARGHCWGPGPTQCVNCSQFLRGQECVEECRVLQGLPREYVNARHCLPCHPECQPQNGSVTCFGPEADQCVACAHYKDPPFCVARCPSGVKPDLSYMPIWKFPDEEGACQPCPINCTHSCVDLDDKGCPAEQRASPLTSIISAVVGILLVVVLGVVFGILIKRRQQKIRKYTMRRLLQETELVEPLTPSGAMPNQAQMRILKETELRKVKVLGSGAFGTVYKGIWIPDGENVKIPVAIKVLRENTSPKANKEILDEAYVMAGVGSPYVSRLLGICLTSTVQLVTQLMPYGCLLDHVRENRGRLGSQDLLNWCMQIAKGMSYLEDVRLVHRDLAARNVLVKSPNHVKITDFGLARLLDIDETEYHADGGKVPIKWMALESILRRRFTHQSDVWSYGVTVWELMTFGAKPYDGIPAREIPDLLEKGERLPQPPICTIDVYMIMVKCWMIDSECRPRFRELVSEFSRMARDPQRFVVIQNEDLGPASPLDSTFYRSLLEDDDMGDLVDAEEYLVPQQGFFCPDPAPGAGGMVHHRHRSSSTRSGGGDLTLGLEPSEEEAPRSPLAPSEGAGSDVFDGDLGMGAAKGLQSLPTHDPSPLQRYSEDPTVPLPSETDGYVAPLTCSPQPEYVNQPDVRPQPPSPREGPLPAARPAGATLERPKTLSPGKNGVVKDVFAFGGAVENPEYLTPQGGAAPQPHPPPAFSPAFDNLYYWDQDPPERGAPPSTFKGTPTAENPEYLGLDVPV

| Compound | viability [1] | Her2 level [2] | viability [3] | viability [4] | viability [5] | differential viability (reversal) ([6]; H69AR cells + 2 uM doxorubicin) | viability [6, 9] | viability [6, 10] | inhibition [7] | inhibition [8] |
| --- | --- | --- | --- | --- | --- | --- | --- | --- | --- | --- |
| CCOc1ccc(CN2CCN(c3cc(C)nc4c5c(C)cc(C)nc5nn34)CC2)cc1 | 80% | 83.5% (inactive) | 80% (inactive) | 94.2% (inactive) | 88.8% (inactive) | -3.18% (inactive) | 92% | 88.8% | -2.5% (inactive) | -4.36% (inactive) |
| COC(=O)c1[nH]c2ccccc2c1NC(=O)CN1CCC(C(N)=O)(N2CCCCC2)CC1 | 96% | 97.5% (inactive) | 96% (inactive) | 101% (inactive) | 93.2% (inactive) | 5.43% (inactive) | 87.8% | 93.2% | 1.58% (inactive) | 0.49% (inactive) |
| O=C(COC(=O)c1ccccc1Oc1ccccc1)NC1CCS(=O)(=O)C1 (stereo not given) | 107% | 104% (inactive) | 107% (inactive) | 98.8% (inactive) | 90% (inactive) | -8.6% (inactive) | 98.6% | 90% | 0.54% (inactive) | -5.57% (inactive) |
| CCC(NC(=O)Nc1cc(OC)c(OC)c(OC)c1)(C(F)(F)F)C(F)(F)F | 112% | 83.5% (inactive) | 112% (inactive) | 105% (inactive) | 93% (inactive) | -7.81% (inactive) | 101% | 93% | -4.47% (inactive) | 11% (inactive) |
| Brc1cccc(-c2cnc3n2CCCCC3)c1 | 95.5% | 89.5% (inactive) | 95.5% (inactive) | 67.1% (inactive) | 91.5% (inactive) | 11.1% (inactive) | 80.4% | 91.5% | -6.53% (inactive) | 4.26% (inactive) |
| CCSc1nnc(NC(=O)CSc2nnc(Cc3cccn3C)n2-c2ccc(C)cc2)s1 | 95.5% | 108% (inactive) | 95.5% (inactive) | 78.4% (inactive) | 88.8% (inactive) | -7.38% (inactive) | 96.1% | 88.8% | -1.56% (inactive) | -5.24% (inactive) |
| CC(C)(C)c1cc(CCC(=O)N2CCNCC2)c(C(C)(C)C)cc1O | 106% | 85.5% (inactive) | 106% (inactive) | 82.9% (inactive) | 98.3% (inactive) | 8% (inactive) | 90.3% | 98.3% | -0.26% (inactive) | -2.46% (inactive) |
| CC(C)(C)n1cnc2cc(NS(=O)(=O)c3ccc(Br)cc3)ccc21 | 104% | 69.5% (inactive) | 104% (inactive) | 80.2% (inactive) | 87% (inactive) | -8.39% (inactive) | 95.4% | 87% | -1.58% (inactive) | -0.48% (inactive) |
| Cn1c(CN2CCOCC2)nc2cc(NC(=O)c3ccccc3Cl)ccc21 | 102% | 103% (inactive) | 102% (inactive) | 92% (inactive) | 97.1% (inactive) | -2.36% (inactive) | 99.5% | 97.1% | -3.55% (inactive) | -2.42% (inactive) |
| COc1ccc2oc(=O)c(C(=O)N3CCN(c4ccccc4F)CC3)cc2c1 | 97.5% | 95.5% (inactive) | 97.5% (inactive) | 108% (inactive) | 88.1% (inactive) | -9.48% (inactive) | 97.6% | 88.1% | -6.4% (inactive) | -3.65% (inactive) |
| COc1ccccc1CNC(=O)CCNC(=O)Cn1ccc2ccccc2c1=O | 93% | 92% (inactive) | 93% (inactive) | 98.3% (inactive) | 100% (inactive) | 12.8% (inactive) | 87.4% | 100% | -0.13% (inactive) | 4.59% (inactive) |
| Cn1c(=O)[nH]c(=O)c2[nH]c(NCCCN3CCOCC3)nc21 | 93.5% | 85.5% (inactive) | 93.5% (inactive) | 92.1% (inactive) | 101% (inactive) | 16.1% (inactive) | 85% | 101% | -2.47% (inactive) | -0.79% (inactive) |
| Cc1cc(Nc2ccc(N3CCC(C)CC3)cc2)n2ncnc2n1 | 100% | 110% (inactive) | 100% (inactive) | 101% (inactive) | 77.6% (inactive) | -1.35% (inactive) | 79% | 77.6% | 5.62% (inactive) | 3.02% (inactive) |
| c1cc(CNc2ccc3c(c2)OCO3)ccn1 | 80% | 92% (inactive) | 80% (inactive) | 70.7% (inactive) | 90% (inactive) | -12.5% (inactive) | 103% | 90% | -5.81% (inactive) | -2.13% (inactive) |
| Cc1ccc(-c2noc(C3CCCN(C(=O)c4ccccc4)C3)n2)o1 (stereo not given) | 86% | 95% (inactive) | 86% (inactive) | 94.8% (inactive) | 95.1% (inactive) | 4.09% (inactive) | 91% | 95.1% | -5.66% (inactive) | 0.33% (inactive) |
| C=CCSc1nc2c(c(=O)[nH]c(=O)n2C)n1C(C)C | 85.5% | 89% (inactive) | 85.5% (inactive) | 88.9% (inactive) | 106% (inactive) | 17.9% (inactive) | 88.2% | 106% | -2.63% (inactive) | -1.64% (inactive) |
| Cc1ccc(NC2c3ncccc3C(=O)N2C2CCCCC2)cc1C (stereo not given) | 98.5% | 94.5% (inactive) | 98.5% (inactive) | 91.7% (inactive) | 92.7% (inactive) | -4.25% (inactive) | 97% | 92.7% | -3.78% (inactive) | 11.5% (inactive) |
| O=C1NC(Nc2ccccn2)(C(F)(F)F)C(=O)N1c1ccc(F)cc1 (stereo not given) | 102% | 89% (inactive) | 102% (inactive) | 107% (inactive) | 103% (inactive) | -0.015% (inactive) | 103% | 103% | -5.47% (inactive) | 1.64% (inactive) |
| O=c1[nH]c2cccnc2n1Cc1ccco1 | 90% | 88% (inactive) | 90% (inactive) | 107% (inactive) | 97.5% (inactive) | 13.8% (inactive) | 83.8% | 97.5% | -4.32% (inactive) | 0.83% (inactive) |
| O=C(O)CC1NC(=O)N(c2ccccc2)C1=O (stereo not given) | 108% | 85% (inactive) | 108% (inactive) | 109% (inactive) | 99.3% (inactive) | 7.85% (inactive) | 91.5% | 99.3% | -5.33% (inactive) | 0% (inactive) |
| COc1ccc2c(CC(=O)Nc3ccc(OC)c(NS(=O)(=O)c4ccc(F)cc4)c3)coc2c1 | 88% | 85% (inactive) | 88% (inactive) | 70.2% (inactive) | 86.3% (inactive) | -1.86% (inactive) | 88.1% | 86.3% | -2.18% (inactive) | -0.33% (inactive) |
| CCCCOc1ccc(NC(=O)Cn2c(=O)ccc3c(C)cc(C)nc32)cc1 | 102% | 104% (inactive) | 102% (inactive) | 94.1% (inactive) | 91.2% (inactive) | 11.8% (inactive) | 79.5% | 91.2% | -3.55% (inactive) | -1.45% (inactive) |
| CCn1cc(S(=O)(=O)CC(=O)Nc2ccc(OC)cc2)c2ccccc21 | 104% | 88% (inactive) | 104% (inactive) | 105% (inactive) | 91.8% (inactive) | 21.4% (inactive) | 70.4% | 91.8% | -1.6% (inactive) | 0% (inactive) |
| CCCCCC1CC(CC(C)C(=O)Nc2nncs2)C(=O)O1 (stereo not given) | 90.5% | 86.5% (inactive) | 90.5% (inactive) | 85.2% (inactive) | 93.3% (inactive) | 7.83% (inactive) | 85.4% | 93.3% | -5.6% (inactive) | -2.86% (inactive) |
| O=C(O)CC1=C(O)C(=O)N(c2ccccc2)C1c1ccccc1 (stereo not given) | 102% | 107% (inactive) | 102% (inactive) | 96.9% (inactive) | 102% (inactive) | 7.7% (inactive) | 94.1% | 102% | -1.49% (inactive) | -0.49% (inactive) |
| CCC(OC(=O)c1cccs1)C(=O)NCc1ccco1 (stereo not given) | 103% | 93% (inactive) | 103% (inactive) | 98.6% (inactive) | 91.4% (inactive) | 9.38% (inactive) | 82% | 91.4% | -2.86% (inactive) | 1.97% (inactive) |
| Cn1c(SC/C=C/c2ccccc2)nnc1-c1cnccn1 | 80.5% | 102% (inactive) | 80.5% (inactive) | 114% (inactive) | 94.3% (inactive) | 10.3% (inactive) | 84% | 94.3% | 2.27% (inactive) | -5.48% (inactive) |
| Cc1cc(OCC(=O)N2CCCC2)cc(C)c1Cl | 102% | 96% (inactive) | 102% (inactive) | 101% (inactive) | 89.6% (inactive) | 16.1% (inactive) | 73.5% | 89.6% | -6.8% (inactive) | -0.33% (inactive) |
